Results from ChEMBL document CHEMBL6071151, “Discovery of Inhibitors Targeting Protein-Protein Interaction between Bacterial RNA Polymerase and NusG as Novel Antimicrobials” (J Med Chem, 2024).
pIC50: −log10 of the molar value. ≈ marks a conversion by molar mass, not a printed value. Calls of active or inactive are those of the source.

Tests used:
Escherichia coli [1] = experiment: Antimicrobial activity against Escherichia coli ATCC 25922 assessed as reduction in microbial growth measured after 20 hrs by CLSI based broth microdilution method; assay type: functional
Method in brief: (§1)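 Broth microdilution per CLSI in cation-adjusted Mueller-Hinton broth. Two-fold serial dilutions from 256 to 0.25 μg/mL, inoculum about 5 × 10⁵ CFU/mL. Read after 20 h at 37 °C. MIC is the lowest concentration with no visible growth. Run in duplicate.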

Staphylococcus aureus [2] = experiment: Antimicrobial activity against community-associated methicillin-resistant Staphylococcus aureus USA300 assessed as reduction in bacterial count at 1 times MIC measured after 4 to 6 hrs by time-kill assay; assay type: functional, organism-based; conditions: time 4-6 hrs
Method in brief: (§2)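 S. aureus (ATCC 25923 or CA-MRSA USA300) in log phase suspended at about 1.5×10^6 CFU/mL in CA-MHB containing compound at multiples of MIC, with a drug-free broth control. Cultures held at 37 °C, aerobic, shaking at 180 rpm. Samples taken at 0, 2, 4 and 6 h, 10-fold diluted in PBS and spotted on Columbia blood agar. Colonies counted after overnight 37 °C as CFU/mL. Triplicate.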

Acinetobacter baumannii = experiment: Antimicrobial activity against Acinetobacter baumannii ATCC 19606 assessed as reduction in microbial growth measured after 20 hrs by CLSI based broth microdilution method; assay type: functional; method in brief: as §1
Streptococcus pneumoniae [3] = experiment: Antimicrobial activity against Streptococcus pneumoniae clinical isolate CUHK-X03 assessed as reduction in microbial growth measured after 20 hrs by CLSI based broth microdilution method; assay type: functional
Streptococcus pneumoniae [4] = experiment: Antimicrobial activity against Streptococcus pneumoniae clinical isolate CUHK-X01 assessed as reduction in microbial growth measured after 20 hrs by CLSI based broth microdilution method; assay type: functional
Bacillus subtilis [5] = experiment: Antibacterial activity against Bacillus Subtilis assessed as bacterial transcription by measuring subcellular localization of MreB at 1 time MIC incubated for 30 mins by epifluorescence microscopy based analysis; assay type: functional, organism-based
Method in brief: (§3)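 B. subtilis reporter strains expressing GFP fusions, grown overnight on selective LB agar at 37 °C, then overnight in LB with selective antibiotic and xylose, 37 °C, 180 rpm. Cells mounted on 1.2% agarose, imaged by epifluorescence with 100×/1.45 oil objective, FITC (525/50) filter.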

Staphylococcus aureus [6] = experiment: Antimicrobial activity against Staphylococcus aureus ATCC 25923 measuring eradication of bacteria at 4 to 16 times MIC measured over 6 hrs by time-kill assay; assay type: functional; method in brief: as §2
[7] = Inhibition of Bacillus subtilis LgBiT-fused NusG/C-terminal SmBit fused […] CH protein-protein interaction using […] incubated for 20 mins by luminescence based analysis
Method in brief: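 Split-nanoluciferase competition assay with His-tagged proteins expressed in E. coli BL21(DE3) and Ni-purified. C-SmBiT-β'CH (250 nM in PBS) was preincubated with compound for 10 min at 37 °C. N-LgBiT-NusG (250 nM in PBS) was then added and incubated 10 min at 37 °C. Nano-Glo substrate was added and luminescence read. IC50 determined. Triplicate with technical repeats.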

Streptococcus pyogenes = experiment: Antimicrobial activity against Streptococcus pyogenes ATCC 19615 assessed as reduction in microbial growth measured after 20 hrs by CLSI based broth microdilution method; assay type: functional
Bacillus subtilis [8] = experiment: Antibacterial activity against Bacillus Subtilis assessed as bacterial transcription by measuring delocalization of GFP-tagged RpoC at 1 time MIC incubated for 30 mins by epifluorescence microscopy based analysis; assay type: functional, organism-based; method in brief: as §3
Staphylococcus aureus [9] = experiment: Antimicrobial activity against community-associated methicillin-resistant Staphylococcus aureus USA300 assessed as reduction in bacterial count below the detectable threshold at 4 to 16 times MIC measured after 4 hrs by time-kill assay; assay type: functional, organism-based; method in brief: as §2
Bacillus subtilis [10] = experiment: Antibacterial activity against Bacillus Subtilis assessed as bacterial transcription by measuring delocalization of GFP-tagged RpsB at 1 time MIC incubated for 30 mins by epifluorescence microscopy based analysis; assay type: functional, organism-based; method in brief: as §3
Staphylococcus aureus [11] = experiment: Antimicrobial activity against Staphylococcus aureus ATCC 25923 assessed as reduction in microbial growth measured after 20 hrs by CLSI based broth microdilution method; assay type: functional; method in brief: as §1
Staphylococcus aureus [12] = experiment: Antimicrobial activity against Staphylococcus aureus ATCC 25923 assessed as reduction in bacterial count at 1 times MIC measured after 4 to 6 hrs by time-kill assay; assay type: functional, organism-based; conditions: time 4-6 hrs
Enterococcus faecalis = experiment: Antimicrobial activity against Enterococcus faecalis ATCC 19433 assessed as reduction in microbial growth measured after 20 hrs by CLSI based broth microdilution method; assay type: functional; method in brief: as §1
Staphylococcus aureus [13] = experiment: Antimicrobial activity against community-associated methicillin-resistant Staphylococcus aureus USA300 assessed as inhibition of microbial growth at 1 times MIC measured after 2 hrs by time-kill assay; assay type: functional, organism-based; method in brief: as §2
[14] = system: Staphylococcus epidermidis; experiment: Antimicrobial activity against Staphylococcus epidermidis ATCC 12228 assessed as reduction in microbial growth measured after 20 hrs by CLSI based broth microdilution method; assay type: functional
Escherichia coli [15] = experiment: Upregulation of cat gene transcription level in Escherichia coli K12 transformed with pSL103 at 1/8 to 1/4 times MIC measured after 30 mins; assay type: functional
Method in brief: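 Cells lysed with lysozyme in TE, total RNA extracted and reverse transcribed. cat transcript quantified by SYBR Green qPCR, 40 cycles, normalised to gyrB by ΔCT. Triplicates, unpaired t-test.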

Klebsiella pneumoniae = experiment: Antimicrobial activity against Klebsiella pneumoniae ATCC 700603 assessed as reduction in microbial growth measured after 20 hrs by CLSI based broth microdilution method; assay type: functional; method in brief: as §1
Staphylococcus aureus [16] = experiment: Antimicrobial activity against Staphylococcus aureus ATCC 29213 assessed as reduction in microbial growth measured after 20 hrs by CLSI based broth microdilution method; assay type: functional; method in brief: as §1
Streptococcus pneumoniae [17] = experiment: Antimicrobial activity against Streptococcus pneumoniae ATCC 49619 assessed as reduction in microbial growth measured after 20 hrs by CLSI based broth microdilution method; assay type: functional
[18] = system: Staphylococcus saprophyticus; experiment: Antimicrobial activity against Staphylococcus saprophyticus ATCC 15305 assessed as reduction in microbial growth measured after 20 hrs by CLSI based broth microdilution method; assay type: functional
Enterobacter cloacae = experiment: Antimicrobial activity against Enterobacter cloacae ATCC 13047 assessed as reduction in microbial growth measured after 20 hrs by CLSI based broth microdilution method; assay type: functional; method in brief: as §1
Staphylococcus aureus [19] = experiment: Antimicrobial activity against Staphylococcus aureus ATCC 25923 assessed as reduction in bacterial growth at 4 to 16 times MIC measured over 6 hrs by time-kill assay relative to control; assay type: functional; design: scale not given: the % may be the effect or the level left; method in brief: as §2
Streptococcus pneumoniae [20] = experiment: Antimicrobial activity against Streptococcus pneumoniae clinical isolate CUHK-X02 assessed as reduction in microbial growth measured after 20 hrs by CLSI based broth microdilution method; assay type: functional
Staphylococcus aureus [21] = experiment: Antimicrobial activity against Staphylococcus aureus ATCC 25923 assessed as reduction in bacterial count below the detectable threshold at 4 to 16 times MIC measured within 2 hrs by time-kill assay; assay type: functional, organism-based
Bacillus subtilis [22] = experiment: Antibacterial activity against Bacillus Subtilis assessed as bacterial transcription by measuring delocalization of NusG at 1 time MIC incubated for 30 mins by epifluorescence microscopy based analysis; assay type: functional, organism-based; method in brief: as §3
Pseudomonas aeruginosa = experiment: Antimicrobial activity against Pseudomonas aeruginosa ATCC 27853 assessed as reduction in microbial growth measured after 20 hrs by CLSI based broth microdilution method; assay type: functional; method in brief: as §1
Streptococcus pneumoniae [23] = experiment: Antimicrobial activity against Streptococcus pneumoniae NP112 (NR-19213) assessed as reduction in microbial growth measured after 20 hrs by CLSI based broth microdilution method; assay type: functional
Streptococcus pneumoniae [24] = experiment: Antimicrobial activity against Streptococcus pneumoniae TCH8431 (HM-145) assessed as reduction in microbial growth measured after 20 hrs by CLSI based broth microdilution method; assay type: functional
Streptococcus pneumoniae [25] = experiment: Antimicrobial activity against Streptococcus pneumoniae clinical isolate CUHK-X04 assessed as reduction in microbial growth measured after 20 hrs by CLSI based broth microdilution method; assay type: functional
Streptococcus agalactiae = experiment: Antimicrobial activity against Streptococcus agalactiae ATCC 12386 assessed as reduction in microbial growth measured after 20 hrs by CLSI based broth microdilution method; assay type: functional
Staphylococcus aureus [26] = experiment: Antimicrobial activity against Staphylococcus aureus ATCC 25923 assessed as inhibition of microbial growth at 1 times MIC measured after 2 hrs by time-kill assay; assay type: functional, organism-based
Escherichia coli [27] = experiment: Antimicrobial activity against Escherichia coli K12 transformed with pSL103 assessed as reduction in bacterial growth measured after 30 mins; assay type: functional; conditions: K12, 0.5 h

In the case of `OC(CNCCNc1ccccc1C(F)(F)F)CSc1ccc(C(F)(F)F)cc1` (centres undefined), the MIC (Escherichia coli [1]) was 64 µg/mL, the Activity (Staphylococcus aureus [2]) was “Active” and the MIC (Acinetobacter baumannii) was over 256 µg/mL. The MIC (Streptococcus pneumoniae [3]) was 8 µg/mL, the MIC (Streptococcus pneumoniae [4]) was 1 µg/mL and the Activity (Bacillus subtilis [5]) was “Active”. It also gave an Activity (Staphylococcus aureus [6]) of under 200 CFU/ml, a pIC50 [7] of 3.85 and an MIC (Streptococcus pyogenes) of 8 µg/mL. For the same compound, the Activity (Bacillus subtilis [8]) was “Active”, the Activity (Staphylococcus aureus [9]) was “Active” and the Activity (Bacillus subtilis [10]) was “Active”. For the same compound, the MIC (Staphylococcus aureus [11]) was 4 µg/mL, the Activity (Staphylococcus aureus [12]) was “Active” and the MIC (Enterococcus faecalis) was 8 µg/mL. For the same compound, the Activity (Staphylococcus aureus [13]) was “Active”, the MIC [14] was 8 µg/mL and the Activity (Escherichia coli [15]) was “Active”. For the same compound, the MIC (Klebsiella pneumoniae) was over 256 µg/mL, the MIC (Staphylococcus aureus [16]) was 4 µg/mL and the MIC (Streptococcus pneumoniae [17]) was 1 µg/mL. For the same compound, the MIC [18] was 2 µg/mL, the MIC (Enterobacter cloacae) was 32 µg/mL and the Activity (Staphylococcus aureus [19]) was 100%. For the same compound, the MIC (Streptococcus pneumoniae [20]) was 4 µg/mL, the Activity (Staphylococcus aureus [21]) was “Active” and the Activity (Bacillus subtilis [22]) was “Active”. The MIC (Pseudomonas aeruginosa) was over 256 µg/mL, the MIC (Streptococcus pneumoniae [23]) was 4 µg/mL and the MIC (Streptococcus pneumoniae [24]) was 2 µg/mL. The MIC (Streptococcus pneumoniae [25]) was 2 µg/mL, the MIC (Streptococcus agalactiae) was 16 µg/mL and the Activity (Staphylococcus aureus [26]) was “Active”. The MIC (Escherichia coli [27]) was 16 µg/mL (≈ 36.5 µM).
